SMILES strings stand for the structures. Converted amounts (≈) assume the structure as drawn.

Data set [1] in a line: Metabolic stability in monkey liver microsomes assessed as half life measured upto 120 mins. It counts as ADME, Macaca mulatta, Microsome. Particulars: rhesus monkey.
A short description of data set [2]: Solubility of the compound in phosphate buffer at pH 6.5. It counts as physicochemical. In a few lines: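 Solubility measured in 50 mM phosphate buffer at pH 6.5; reported in µg/mL.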
The nature of data set [3]: Antitumor activity against human JJN-3R cells xenografted in po dosed mouse assessed as tumor growth inhibition administered qd for 7 days beginning 8 days after tumor-cell implantation. It counts as functional. Particulars: 168 h, time 7 day, read-out: MED. In a few lines:
(§1)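 JJN3R multiple myeloma xenograft in mice. Oral dosing once daily for 7 days began 8 days after tumor-cell implantation, on established tumors. Read-out was % tumor growth inhibition, and the minimum efficacious dose was identified.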

The nature of data set [4]: Metabolic stability in mouse liver microsomes assessed as half life measured upto 120 mins. The format is ADME, Microsome.
Data set [5] is described as follows: Antiproliferative activity against Velcade-resistant human JJN-3R cells assessed as reduction in cell viability. It counts as functional, cell-based. In a few lines: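 Multiple myeloma cell proliferation assay in the Velcade-resistant JJN3R line; IC50 taken from proliferation.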
Data set [6] can be described thus: Metabolic stability in human liver microsomes assessed as half life measured upto 120 mins. It counts as ADME, Microsome.
Data set [7] in a line: Permeability of the compound at pH 7.4 by PAMPA. The format is ADME. To be noted: read-out: permeability. Put shortly: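 PAMPA run at pH 7.4; permeability reported in nm/sec.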
Data set [8] deals with T1, Bromodomain-containing protein 4 (Homo sapiens, UniProt O60885). Kind of data set: Inhibition of BRD4 (unknown origin). Put shortly:
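BRD4 binding assay; IC50 in nM, reported as mean ± SEM.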

Data set [9] in a line: AUC (0 to 24 hrs) in mouse at 3 mg/kg, po measured for 24 hrs. The format is ADME, organism-based. Details: route oral, time 24 hrs, dose 3 mg/kg. Particulars: in vivo.
The nature of data set [10]: Antitumor activity against human JJN-3R cells xenografted in mouse assessed as tumor growth inhibition at 1 mg/kg, po qd administered for 7 days beginning 8 days after tumor-cell implantation. Particulars: 168 h, time 7 day, read-out: TGI. The format is functional. In a few lines: as §1
Data set [11] is described as follows: Metabolic stability in rat liver microsomes assessed as half life measured upto 120 mins. It counts as ADME, Microsome.
Data set [12] has as its target T1, Bromodomain-containing protein 4. Kind of data set: Inhibition of BRD4 (unknown origin) assessed as reduction in c-Myc expression. In a few lines: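 Functional c-Myc assay with MYC expression as the read-out; IC50 in nM, reported as mean ± SEM.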
The nature of data set [13]: Metabolic stability in dog liver microsomes assessed as half life measured upto 120 mins. The format is ADME, Canis lupus familiaris, Microsome. Particulars: for half-life: liver microsomes.
Data set [14] is described as follows: Protein binding in human serum assessed as free fraction. The format is ADME, cell-free.
Data set [15] can be described thus: Antitumor activity against human JJN-3R cells xenografted in mouse assessed as tumor growth inhibition at 2 mg/kg, po qd administered for 7 days beginning 8 days after tumor-cell implantation. Particulars: 168 h, time 7 day, read-out: TGI. The format is functional. Put shortly: as §1
A short description of data set [16]: Antitumor activity against human JJN-3R cells xenografted in mouse assessed as tumor growth inhibition at 4 mg/kg, po qd administered for 7 days beginning 8 days after tumor-cell implantation. It counts as functional. Particulars: 168 h, time 7 day, read-out: TGI. Put shortly:
as §1

On to `[2H]C([2H])([2H])c1nnn(C)c1-c1cnc2c3ccc(C(C)(C)O)c(F)c3n([C@H](c3ncccc3F)C3CCOCC3)c2c1`, for which the half-life turned out to be 22 min in [1]; 16 min in data set [4]; 75 min in data set [6]; 47 min in data set [11]; 37 min in data set [13]. Moreover, the solubility in data set [2] was 91 µg/mL (≈ 170 µM). Moreover, the minimal effective dose in data set [3] stood at 1 mg/kg. Besides, the IC50 in [5] worked out at 1.7 nM; in data set [8] it was 0.6 nM; in [12], 0.9 nM. For the same compound, in data set [7], the Papp turned out to be 42 ×10⁻⁶ cm/s. In addition, in [9], the exposure AUC(0-t) at 24 h is 10.9 µM·h. In data set [10], the inhibition in vivo at 1 mg/kg came to 91%. For the same compound, the fraction unbound in [14] came out at 0.06.
For `[2H]C([2H])([2H])c1nnn(C)c1-c1cnc2c3ccc(C(C)(C)O)cc3n([C@H](c3ncccc3F)C3CCOCC3)c2c1`, the half-life in [1] is 22 min; in data set [4], 24 min; in [6], 79 min; in data set [11] it was 48 min; in data set [13], 36 min. Moreover, the IC50 in data set [5] came out at 3.6 nM; in [8], 0.9 nM; in data set [12], 1 nM. The Papp in data set [7] was found to be 27 ×10⁻⁶ cm/s. In data set [14], the unbound share (fraction unbound) was 0.04.
Turning to `Cc1nnn(C)c1-c1cnc2c3ccc(C(C)(C)O)cc3n(C(c3cnn[nH]3)C3CCOCC3)c2c1` (configuration not stated), the half-inhibitory concentration (IC50) in data set [5] was found to be 710 nM; in [8] it was 27 nM; in [12], 210 nM. In addition, the Papp in data set [7] was 12 ×10⁻⁶ cm/s.
Turning to `[2H]C([2H])([2H])c1nnn(C)c1-c1cnc2c3c(F)cc(C(C)(C)O)cc3n([C@H](c3cc(C)on3)C3CCOCC3)c2c1`, the half-life in data set [1] came to 34 min; in data set [4], 17 min; in [6] it was 120 min; in data set [11] it was 33 min; in [13], 71 min. Moreover, the IC50 amounted to 3.9 nM in data set [5] and 2.8 nM in data set [12]. Also, in data set [7], the Papp was 41 ×10⁻⁶ cm/s.
Turning to `Cc1cc([C@H](C2CCOCC2)n2c3cc(C(C)(C)O)ccc3c3ncc(-c4c(C)nnn4C)cc32)no1`, the half-life amounted to 16 min in data set [1]; 10 min in data set [4]; 61 min in data set [6]; 26 min in data set [11]; 38 min in data set [13]. Besides, the IC50 in [5] is 11 nM; in data set [8], 1.6 nM; in data set [12], 2.8 nM. For the same compound, in data set [7], the Papp stood at 35 ×10⁻⁶ cm/s.
Regarding `[2H]C([2H])([2H])c1nnn(C)c1-c1cnc2c3cc(F)c(C(C)(C)O)cc3n([C@H](c3ccccc3)C3CCOCC3)c2c1`, the half-life in data set [1] was 19 min; in data set [4] it was 41 min; in data set [6], 52 min; in [11] it was 46 min. The compound also had a solubility in [2] of 4 µg/mL (≈ 7.74 µM). Moreover, the concentration for half-maximal inhibition (IC50) in data set [5] was determined as 6 nM; in data set [8], 0.9 nM; in data set [12], 2 nM. Moreover, the Papp in data set [7] was 69 ×10⁻⁶ cm/s. The inhibition in vivo at 2 mg/kg in data set [15] stood at 77%. Moreover, in data set [9], the area under the curve AUC(0-t) at 24 h is 12.6 µM·h. The t1/2 in data set [13] (microsomes, 2 h) is on record as 32 min. In addition, the fraction unbound in data set [14] turned out to be 0.01. Also, the inhibition in vivo at 4 mg/kg in data set [16] was determined as 78%.
For `[2H]C([2H])([2H])c1nnn(C)c1-c1cnc2c3ccc(C(C)(C)O)cc3n([C@H](c3cc(C)on3)C3CCOCC3)c2c1`, the half-life was 37 min in [1]; 30 min in data set [4]; 64 min in [6]; 33 min in data set [11]; 75 min in [13]. Moreover, the 50% inhibitory concentration (IC50) was 9.9 nM in data set [5], 1.2 nM in data set [8] and 2.1 nM in data set [12]. Besides, in data set [7], the Papp is 26 ×10⁻⁶ cm/s. In addition, the fraction unbound in data set [14] is 0.14.
Take `[2H]C([2H])([2H])c1nnn(C)c1-c1cnc2c3ccc(C(C)(C)O)cc3n([C@H](c3ccc(Cl)cn3)C3CCOCC3)c2c1`: the half-life in data set [1] came out at 37 min; in data set [4], 35 min; in data set [6], 55 min; in [11], 62 min; in data set [13], 61 min. Besides, the half-maximal inhibitory concentration (IC50) in data set [5] was determined as 4.8 nM; in [8], 1 nM; in [12], 1.2 nM. For the same compound, the Papp in data set [7] is 61 ×10⁻⁶ cm/s. In [14], the fraction unbound is 0.06. Further, the inhibition in vivo at 4 mg/kg in data set [16] amounted to 76%.
With `[2H]C([2H])([2H])c1nnn(C)c1-c1cnc2c3cc(F)c(C(C)(C)O)cc3n([C@H](c3cc(C)on3)C3CCOCC3)c2c1`, the half-life in data set [1] was determined as 21 min; in [4], 26 min; in [6], 54 min; in data set [11] it was 3 min; in data set [13], 33 min. Further, the IC50 amounted to 14 nM in data set [5], 1.4 nM in data set [8] and 2.2 nM in [12]. Besides, the Papp in data set [7] amounted to 69 ×10⁻⁶ cm/s.
Regarding `Cc1cc([C@H](C2CCOCC2)n2c3cc(C(C)(C)O)ccc3c3ncc(-c4c(C)nnn4C)cc32)n(C)n1`, the half-life in data set [1] stood at 36 min; in [4], 50 min; in data set [6], 83 min; in data set [11] it was 59 min; in data set [13] it was 52 min. The IC50 in data set [5] turned out to be 55 nM; in [8], 2.3 nM; in data set [12], 7.1 nM. For the same compound, the Papp in data set [7] is 15 ×10⁻⁶ cm/s.
Turning to `[2H]C([2H])([2H])c1nnn(C)c1-c1cnc2c3ccc(C(C)(C)O)c(F)c3n([C@H](c3cc(C)on3)C3CCOCC3)c2c1`, the half-life was determined as 23 min in data set [1]; 30 min in data set [4]; 79 min in [6]; 30 min in [11]; 52 min in data set [13]. The same compound yielded a solubility in [2] of 120 µg/mL (≈ 230 µM). In addition, the minimal effective dose in data set [3] came out at 4 mg/kg. In addition, the values for the 50% inhibitory concentration (IC50) in data set [5], in data set [8] and in data set [12] were 13 nM, 2 nM and 3.9 nM, respectively. Further, the Papp in data set [7] is 80 ×10⁻⁶ cm/s. This compound registered an area under the curve AUC(0-t) at 24 h in data set [9] of 8.7 µM·h. Besides, in data set [14], the fraction unbound turned out to be 0.16. In data set [16], the inhibition in vivo at 4 mg/kg stood at 71%.

These data come from ChEMBL document CHEMBL4808188, “Development of BET inhibitors as potential treatments for cancer: A search for structural diversity” (Bioorg Med Chem Lett, 2021).
